Laboratory results from ChEMBL document CHEMBL1130053, “Synthesis and biological evaluation of the enantiomers of the potent and selective A1-adenosine antagonist 1,3-dipropyl-8-[2-(5,6-epoxynorbonyl)]-xanthine” (J Med Chem, 1997).

Columns and labels:
Adenosine receptor A1 [1] = target: T1, Adenosine receptor A1 (Rattus norvegicus, UniProt P25099); test: Binding affinity for Adenosine A1 receptor of rat forebrain
T1 sequence (P25099 whole entry): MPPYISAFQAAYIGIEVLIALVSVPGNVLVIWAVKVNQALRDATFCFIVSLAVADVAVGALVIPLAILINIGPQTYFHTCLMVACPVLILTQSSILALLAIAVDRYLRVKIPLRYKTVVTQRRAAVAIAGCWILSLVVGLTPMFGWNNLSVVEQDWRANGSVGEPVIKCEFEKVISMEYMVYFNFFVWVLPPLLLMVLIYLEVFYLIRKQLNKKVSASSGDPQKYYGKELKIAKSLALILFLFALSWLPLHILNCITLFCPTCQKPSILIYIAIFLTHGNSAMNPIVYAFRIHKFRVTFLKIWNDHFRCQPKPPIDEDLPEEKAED

Adenosine receptor A1 [2] = target: T2, Adenosine receptor A1 (Cavia porcellus, UniProt P47745); test: Binding affinity for Adenosine A1 receptor from Guinea pig membranes
T2 sequence (P47745 whole entry): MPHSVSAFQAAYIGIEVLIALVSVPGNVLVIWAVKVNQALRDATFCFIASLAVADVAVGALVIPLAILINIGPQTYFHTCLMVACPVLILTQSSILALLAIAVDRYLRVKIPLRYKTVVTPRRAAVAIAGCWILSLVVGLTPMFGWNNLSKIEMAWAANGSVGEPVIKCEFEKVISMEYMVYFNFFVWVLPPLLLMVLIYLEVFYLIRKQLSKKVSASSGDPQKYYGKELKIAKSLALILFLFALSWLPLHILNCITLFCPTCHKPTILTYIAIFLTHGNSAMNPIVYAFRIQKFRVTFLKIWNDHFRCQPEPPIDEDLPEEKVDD

Adenosine receptor A1 [3] = target: T3, Adenosine receptor A1 (Homo sapiens, UniProt P30542); test: Inhibition of binding to membranes from HEK293 cells expressing human Adenosine A1 receptor; format: cell membranes
T3 sequence (P30542 whole entry): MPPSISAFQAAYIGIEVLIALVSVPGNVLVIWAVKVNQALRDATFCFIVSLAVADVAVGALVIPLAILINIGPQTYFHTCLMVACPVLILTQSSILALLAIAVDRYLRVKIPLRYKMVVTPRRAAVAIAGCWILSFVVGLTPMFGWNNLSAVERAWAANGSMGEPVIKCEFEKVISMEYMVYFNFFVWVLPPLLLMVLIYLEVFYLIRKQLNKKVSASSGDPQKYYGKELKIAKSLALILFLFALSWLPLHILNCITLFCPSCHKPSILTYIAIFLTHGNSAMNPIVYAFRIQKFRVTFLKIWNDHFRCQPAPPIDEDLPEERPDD

Adenosine A2 receptor = Adenosine A2 receptor (Rattus norvegicus, UniProt P29276+P30543); test: Binding affinity for Adenosine A2 receptor from rat striatal membranes
Rattus norvegicus [4] = test: Potassium ion output (collected per 4 h) in Saline -Loaded Rats at 0.01 mg /kg intravenous dose; format: functional
Summary of the method: (§1)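 Sprague-Dawley rats (250-350 g), 2 h equilibration, then tail-vein dosing (vehicle 50% saline/40% PEG/10% ethanol, 1.0 mL/kg). This was followed at once by 40 mL/kg saline po. Urine collected 4 h in metabolic cages, volume by weight, Na⁺/K⁺ by flame photometry. n = 6-7 per dose, mean ± SEM, 1-way ANOVA with Bonferroni test versus vehicle.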

Rattus norvegicus [5] = test: Potassium ion output (collected per 4 h) in Saline -Loaded Rats at 0.1 mg /kg intravenous dose; format: functional; summary of the method: as §1
Rattus norvegicus [6] = test: Potassium ion output (collected per 4 h) in Saline -Loaded Rats at 1.0 mg /kg intravenous dose; format: functional; summary of the method: as §1
Rattus norvegicus [7] = test: Sodium ion output (collected per 4 h) in Saline -Loaded Rats at 0.01 mg /kg intravenous dose; format: functional; summary of the method: as §1
Rattus norvegicus [8] = test: Sodium ion output (collected per 4 h) in Saline -Loaded Rats at 0.1 mg /kg intravenous dose; format: functional; summary of the method: as §1
Rattus norvegicus [9] = test: Sodium ion output (collected per 4 h) in Saline -Loaded Rats at 1.0 mg /kg intravenous dose; format: functional; summary of the method: as §1
Rattus norvegicus [10] = test: Urine output (collected per 4 h) in Saline -Loaded Rats at 0.01 mg /kg intravenous dose; format: functional; summary of the method: as §1
Rattus norvegicus [11] = test: Urine output (collected per 4 h) in Saline -Loaded Rats at 0.1 mg /kg intravenous dose; format: functional; summary of the method: as §1
Rattus norvegicus [12] = test: Urine output (collected per 4 h) in Saline -Loaded Rats at 1.0 mg /kg intravenous dose; format: functional; summary of the method: as §1

Row | Ki (Adenosine receptor A1 [1]) [nM] | Ki (Adenosine receptor A1 [2]) [nM] | Ki (Adenosine receptor A1 [3]) [nM] | Ki (Adenosine A2 receptor) [nM] | SMILES | K+ output (Rattus norvegicus [4]) [mmol/kg] | K+ output (Rattus norvegicus [5]) [mmol/kg] | K+ output (Rattus norvegicus [6]) [mmol/kg] | Na+ output (Rattus norvegicus [7]) [mmol/kg] | Na+ output (Rattus norvegicus [8]) [mmol/kg] | Na+ output (Rattus norvegicus [9]) [mmol/kg] | Urine output (Rattus norvegicus [10]) [mL/kg] | Urine output (Rattus norvegicus [11]) [mL/kg] | Urine output (Rattus norvegicus [12]) [mL/kg]
1 | 1.43 | 3.15 | 0.82 | 309 | CCCn1c(=O)c2nc(C3CC4CC3C3OC43)[nH]c2n(CCC)c1=O (stereo in doubt) | 1.1 | 1.22 | 1.42 | 3.54 | 5.14 | 6.54 | 23.2 | 33 | 43.2
2 | 5.12 | 3.17 | 0.8 | 551 | CCCn1c(=O)c2nc(C3CC4CC3C3OC43)[nH]c2n(CCC)c1=O (stereo in doubt; 8) | 0.97 | 0.89 | 1.84 | 3.8 | 4.56 | 5.99 | 26.8 | 31.3 | 44.1
3 | 0.67 | 1.43 | 0.45 | 1250 | CCCn1c(=O)c2nc(C3CC4CC3C3OC43)[nH]c2n(CCC)c1=O (stereo in doubt; 12) | 0.75 | 1.34 | 1.09 | 3.02 | 5.29 | 5.86 | 21.7 | 35.1 | 37.1
4 | – | – | – | 510 | CCCn1c(=O)c2nc(C34CC5CC(CC3C5)C4)[nH]c2n(CCC)c1=O [ROLOFYLLINE] | – | – | – | – | – | – | – | – | –
